Here are results for 19 molecules from ChEMBL document CHEMBL2016482, “Synthesis and inhibitory effect of piperine derivates on monoamine oxidase” (Bioorg Med Chem Lett, 2012).

SMILES strings stand for the structures.

In series [1] the target is T1, Amine oxidase [flavin-containing] A (Rattus norvegicus, UniProt P21396).
T1 sequence (P21396 whole entry): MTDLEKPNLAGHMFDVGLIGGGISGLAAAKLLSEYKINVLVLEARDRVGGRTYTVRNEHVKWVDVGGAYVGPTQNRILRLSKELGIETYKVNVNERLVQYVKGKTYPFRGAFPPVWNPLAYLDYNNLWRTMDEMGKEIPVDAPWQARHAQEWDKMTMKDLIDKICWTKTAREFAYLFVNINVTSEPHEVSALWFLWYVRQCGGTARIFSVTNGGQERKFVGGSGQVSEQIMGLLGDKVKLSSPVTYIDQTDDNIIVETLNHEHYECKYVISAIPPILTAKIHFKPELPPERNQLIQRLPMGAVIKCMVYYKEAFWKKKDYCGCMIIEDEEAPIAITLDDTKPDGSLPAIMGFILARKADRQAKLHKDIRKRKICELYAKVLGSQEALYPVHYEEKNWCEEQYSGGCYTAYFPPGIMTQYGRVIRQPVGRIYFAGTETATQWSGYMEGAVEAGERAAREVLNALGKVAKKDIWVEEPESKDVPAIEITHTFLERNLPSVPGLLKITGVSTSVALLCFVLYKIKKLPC
Kind of series: Inhibition of MAO-A in Sprague-Dawley rat brain homogenate using kynuramine as substrate preincubated for 10 mins measured by fluorimetric assay. Type of series: tissue-based. The method in brief: (§1)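 Rat brain homogenate was the enzyme source, with protein measured by Bradford against a BSA standard. Fluorometric MAO assay used kynuramine substrate in the presence of isoform-specific inhibitors. Test inhibitor was preincubated with homogenate for 10 min. IC50 came from plots of % residual activity relative to enzyme treated identically without inhibitor.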

The species entered for a further series is Rattus norvegicus. The experiment in a line: Selectivity ratio of IC50 for Sprague-Dawley rat MAO-A to IC50 for Sprague-Dawley rat MAO-B.
Series [2] concerns the target T2, Amine oxidase [flavin-containing] B (Rattus norvegicus, UniProt P19643).
T2 sequence (P19643 whole entry): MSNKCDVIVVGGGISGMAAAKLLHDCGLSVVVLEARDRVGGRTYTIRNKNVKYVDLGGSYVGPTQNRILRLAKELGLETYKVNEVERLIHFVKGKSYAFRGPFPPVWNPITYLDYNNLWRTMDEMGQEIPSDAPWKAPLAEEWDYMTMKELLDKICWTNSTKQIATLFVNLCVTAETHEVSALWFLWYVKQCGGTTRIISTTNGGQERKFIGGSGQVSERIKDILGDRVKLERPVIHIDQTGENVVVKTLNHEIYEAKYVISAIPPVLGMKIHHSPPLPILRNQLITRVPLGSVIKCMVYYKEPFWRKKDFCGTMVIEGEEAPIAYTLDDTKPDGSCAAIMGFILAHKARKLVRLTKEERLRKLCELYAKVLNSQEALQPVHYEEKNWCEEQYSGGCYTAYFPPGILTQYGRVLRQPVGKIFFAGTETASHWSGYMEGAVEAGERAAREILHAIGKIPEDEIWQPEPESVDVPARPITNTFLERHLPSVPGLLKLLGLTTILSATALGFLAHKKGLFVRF
Kind of series: Inhibition of MAO-B in Sprague-Dawley rat brain homogenate using kynuramine as substrate preincubated for 10 mins measured by fluorimetric assay. In kind it is tissue-based. Put shortly:
as §1

The target of series [3] is T2, Amine oxidase [flavin-containing] B. The experiment in a line: Competitive inhibition of MAO-B in Sprague-Dawley rat brain homogenate by Lineweaver-Burk plot analysis. In kind it is tissue-based. The method in brief: (§2)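 Kinetic mode of the same homogenate kynuramine fluorometric assay. Reciprocal MAO activity was plotted against reciprocal kynuramine concentration (Lineweaver–Burk), each at three inhibitor levels including zero, run separately for MAO-A and MAO-B.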

Series [4] has as its target T1, Amine oxidase [flavin-containing] A. Kind of series: Competitive inhibition of MAO-A in Sprague-Dawley rat brain homogenate by Lineweaver-Burk plot analysis. Type of series: tissue-based. The method in brief:
as §2

Regarding `O=C(O)/C=C/C=C/c1ccc2c(c1)OCO2` [PIPERIC ACID], the half-inhibitory concentration (IC50) in series [1] was 18.3 µM; in series [2], 13600 nM. In the series filed under Rattus norvegicus, the Ratio IC50 turned out to be 1.35.
For `CC(=O)Oc1ccc(/C=C/C=C/C(=O)N2CCCCC2)cc1OC(C)=O`, in that order: 1.28 µM, 750 nM and 1.71.
The matching figures for `CCOC(=O)/C=C/C=C/c1ccc2c(c1)OCO2`: 7.55 µM, 330 nM and 22.8.
As for `CN1CCN(C(=O)CCCCc2ccc3c(c2)OCO3)CC1`, the values for the IC50 in series [1] and in series [2] were above 100 µM and above 100000 nM, respectively.
As for `CCCCNC(=O)CCCCc1ccc2c(c1)OCO2`, the IC50 amounted to 16.1 µM in series [1] and 3500 nM in series [2]. Further, the Ratio IC50 in the series filed under Rattus norvegicus turned out to be 4.59.
For `CN1CCN(C(=O)/C=C/C=C/c2ccc3c(c2)OCO3)CC1`, in that order: 2.04 µM, 960 nM and 2.12.
With `O=C(C1C=CC(c2ccc3c(c2)OCO3)C(/C=C/c2ccc3c(c2)OCO3)C1C(=O)N1CCCCC1)N1CCCCC1` (stereo not drawn), the results for the IC50 in series [1] and in series [2] were above 100 µM and above 100000 nM, respectively.
Turning to `CCCNC(=O)/C=C/C=C/c1ccc2c(c1)OCO2`, the “inhibition (INH)” value in series [3] and in series [4] was “Active” each time. Moreover, the IC50 came to 3.66 µM in series [1] and 45 nM in series [2]. For the same molecule, the Ratio IC50 in the series filed under Rattus norvegicus stood at 81.5.
Turning to `CCOC(=O)CCCCc1ccc2c(c1)OCO2`, the IC50 in series [1] was determined as 5.57 µM; in series [2], 1230 nM. In the series listed under Rattus norvegicus, the Ratio IC50 came out at 4.53.
With `CCCNC(=O)CCCCc1ccc2c(c1)OCO2`, the values for the IC50 in series [1] and in series [2] were above 100 µM and above 100000 nM, respectively.
Consider `COC(=O)/C=C/C=C/c1ccc2c(c1)OCO2` [METHYL PIPERATE], for which the values for the IC50 in series [1] and in series [2] were 2.74 µM and 230 nM, respectively. Moreover, the Ratio IC50 in the series listed under Rattus norvegicus stood at 11.9.
Take `O=C(/C=C/C=C/c1ccc(O)c(O)c1)N1CCCCC1`: the values for the IC50 in series [1] and in series [2] were 0.8 µM and 1570 nM, respectively. In addition, the Ratio IC50 in the series listed under Rattus norvegicus turned out to be 0.51.
`CCN(CC)C(=O)CCCCc1ccc2c(c1)OCO2`: the IC50 came to 5.21 µM in series [1] and 1750 nM in series [2]. The Ratio IC50 in the series listed under Rattus norvegicus stood at 2.98.
The matching figures for `CCN(CC)C(=O)/C=C/C=C/c1ccc2c(c1)OCO2`: 3.82 µM, 78 nM and 49.
As to `COC(=O)CCCCc1ccc2c(c1)OCO2`, the IC50 in series [1] was 3.17 µM; in series [2] it was 1800 nM. For the same molecule, the Ratio IC50 in the series filed under Rattus norvegicus was 1.76.
In the case of `C(/C=C/c1ccc2c(c1)OCO2)=C\CN1CCCCC1`, the figures for the IC50 in series [1] and in series [2] were above 100 µM and above 100000 nM, respectively.
For `O=C(CCCCc1ccc2c(c1)OCO2)N1CCCCC1` [TETRAHYDROPIPERINE], in that order: above 100 µM and 1970 nM.
The matching figures for `CCCCNC(=O)/C=C/C=C/c1ccc2c(c1)OCO2`: above 100 µM and 330 nM.
For the molecule `O=C(/C=C/C=C/c1ccc2c(c1)OCO2)N1CCCCC1` [PIPERINE], the IC50 came out at 0.404 µM in series [1] and 260 nM in series [2]. Moreover, in the series listed under Rattus norvegicus, the Ratio IC50 came out at 1.55.

In general, IC50 refers to the midpoint of a concentration-inhibition curve. High values mean weaker potency, low ones greater potency.
